Laboratory results: publication PMC3776982 (British Journal of Cancer, 2013)
Where two headings read alike, the source gives them in different places.

Columns and labels:
[1] = system: small-cell lung cancer (SCLC); assay: Tumour response according to RECIST version 1.1; format: in vivo, human; details: + paclitaxel
[2] = system: previously treated SCLC patients; format: in vivo, human
Method in brief: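 Open-label 3-level escalation of oral daily everolimus (2.5→5→10 mg) with fixed paclitaxel 175 mg m−2 every 3 weeks; up to six patients per level, no intrapatient escalation. DLT was assessed in cycle 1 and defined as: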

[3] = system: small-cell lung cancer (SCLC); assay: Tumour response by phospho-Akt and phospho-S6 expression; format: in vivo, human; details: everolimus + paclitaxel
Method in brief: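 Pretreatment tumour specimens were formalin-fixed and paraffin-embedded, cut into 4 μm sections, deparaffinised in xylene and rehydrated. Sections were immunostained on an autostainer with polymer detection, using rabbit monoclonal phospho-Akt (Ser473) at 1:80 and phospho-S6 (Ser235/236) at 1:200. Tumour response was assessed every two cycles by RECIST 1.1.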

[4] = system: previously treated SCLC patients; assay: Adverse events; format: in vivo, human
Method in brief: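 Toxicities graded by CTCAE v3.0 in adults with SCLC that had progressed after ≥2 prior chemotherapy regimens, including a platinum one. Paclitaxel 175 mg m−2 was given as a 3-h IV infusion every 3 weeks. Everolimus was given orally once daily (2.5, 5 or 10 mg) over 21-day courses. Patients were assessed weekly during cycle 1, then every 3 weeks.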

breast cancer = details: 10 mg everolimus daily, patients with breast cancer; ref Ellard et al, 2009; cited from earlier work
[5] = Everolimus pharmacokinetics in whole blood; format: in vivo, human
Method in brief: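 Samples were taken from six expansion-cohort patients at the MTD with paclitaxel, 10 per patient. Post-dose samples were drawn at 1, 2, 4, 6, 12 and 24 h on day 1 of cycle 2. Everolimus was quantified in whole blood by LC-MS/MS after protein precipitation.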

[6] = all everolimus doses (n=20), any grade, + 3-weekly paclitaxel 175 mg m^−2
[7] = everolimus 2.5 mg daily (n=6), grade 1/2, + 3-weekly paclitaxel 175 mg m^−2
[8] = everolimus 2.5 mg daily (n=6), grade 3/4, + 3-weekly paclitaxel 175 mg m^−2
[9] = everolimus 5 mg daily (n=11), grade 1/2, + 3-weekly paclitaxel 175 mg m^−2
[10] = everolimus 5 mg daily (n=11), grade 3/4, + 3-weekly paclitaxel 175 mg m^−2
[11] = everolimus 10 mg daily (n=3), grade 1/2, + 3-weekly paclitaxel 175 mg m^−2
[12] = everolimus 10 mg daily (n=3), grade 3/4, + 3-weekly paclitaxel 175 mg m^−2

CO[C@H]1C[C@@H]2CC[C@@H](C)[C@@](O)(O2)C(=O)C(=O)N2CCCC[C@H]2C(=O)O[C@H]([C@H](C)C[C@@H]2CC[C@@H](OCCO)[C@H](OC)C2)CC(=O)[C@H](C)/C=C(\C)[C@@H](O)[C@@H](OC)C(=O)[C@H](C)C[C@H](C)/C=C/C=C/C=C/1C [everolimus]
Objective response rate ([1]; dose level 1 (everolimus 2.5 mg daily), one out of 6 patients): 17%
Objective response rate ([1]; dose level 2 (everolimus 5 mg daily), 2 out of 10 patients): 20%
Objective response rate ([1]; dose level 3 (everolimus 10 mg daily), 2 out of 3 patients): 67%
Dose-limiting toxicity, cycle 1: Hyperglycemia (number of patients) [2, 6]: 1
Dose-limiting toxicity, cycle 1: Thrombocytopenia (number of patients) [2, 6]: 2
Patients who experienced DLT in cycle 1 ([2]; dose level 1 (everolimus 2.5 mg daily), six patients, + 3-weekly paclitaxel 175 mg m^−2): None
Dose-limiting toxicity, cycle 1: Hyperglycemia (number of patients) [2, 7]: 0
Dose-limiting toxicity, cycle 1: Thrombocytopenia (number of patients) [2, 7]: 0
Dose-limiting toxicity, cycle 1: Hyperglycemia (number of patients) [2, 8]: 0
Dose-limiting toxicity, cycle 1: Thrombocytopenia (number of patients) [2, 8]: 0
Dose-limiting toxicity, cycle 1: Hyperglycemia (number of patients) [2, 9]: 0
Dose-limiting toxicity, cycle 1: Thrombocytopenia (number of patients) [2, 9]: 0
Dose-limiting toxicity, cycle 1: Hyperglycemia (number of patients) [2, 10]: 0
Dose-limiting toxicity, cycle 1: Hyperglycemia (number of patients) [2, 11]: 0
Dose-limiting toxicity, cycle 1: Thrombocytopenia (number of patients) [2, 11]: 0
Dose-limiting toxicity, cycle 1: Hyperglycemia (number of patients) [2, 12]: 1
Dose-limiting toxicity, cycle 1: Thrombocytopenia (number of patients) [2, 12]: 1
MTD and recommended phase-2 dose (dose level) ([2]; level 2 = everolimus 5 mg daily + 3-weekly paclitaxel 175 mg m^−2): level 2
Maximum tolerated dose (MTD) of everolimus ([2]; once daily, in combination with paclitaxel 175 mg m^−2 every 3 weeks): 5 mg
Response in phospho-S6-negative group (responders/patients) [3]: 1/3
Response in phospho-S6-positive group (responders/patients) [3]: 1/3
Objective responses in patients with phospho-Akt-negative tumours ([3]; four patients): two objective responses
Objective response in phospho-Akt-positive patients ([3]; two patients (one stable and one progressive disease)): No objective response
ALT increased (number of patients with adverse event) [4, 6]: 6
AST increased (number of patients with adverse event) [4, 6]: 6
Anorexia (number of patients with adverse event) [4, 6]: 6
Diarrhoea (number of patients with adverse event) [4, 6]: 3
Febrile neutropenia (number of patients with adverse event) [4, 6]: 1
Itching (number of patients with adverse event) [4, 6]: 4
Leukopenia (number of patients with adverse event) [4, 6]: 15
Neutropenia (number of patients with adverse event) [4, 6]: 16
Pain (number of patients with adverse event) [4, 6]: 10
Pneumonitis (number of patients with adverse event) [4, 6]: 1
Stomatitis (number of patients with adverse event) [4, 6]: 8
ALT increased (number of patients with adverse event) [4, 7]: 1
AST increased (number of patients with adverse event) [4, 7]: 1
Anaemia (number of patients with adverse event) [4, 7]: 5
Anorexia (number of patients with adverse event) [4, 7]: 2
Diarrhoea (number of patients with adverse event) [4, 7]: 0
Febrile neutropenia (number of patients with adverse event) [4, 7]: 0
Hyperglycemia (number of patients with adverse event) [4, 7]: 6
Hypertriglycemia (number of patients with adverse event) [4, 7]: 3
Itching (number of patients with adverse event) [4, 7]: 0
Leukopenia (number of patients with adverse event) [4, 7]: 4
Neuropathy (number of patients with adverse event) [4, 7]: 1
Neutropenia (number of patients with adverse event) [4, 7]: 3
Pain (number of patients with adverse event) [4, 7]: 2
Pneumonitis (number of patients with adverse event) [4, 7]: 0
Stomatitis (number of patients with adverse event) [4, 7]: 2
Thrombocytopenia (number of patients with adverse event) [4, 7]: 2
Vomiting (number of patients with adverse event) [4, 7]: 0
ALT increased (number of patients with adverse event) [4, 8]: 0
AST increased (number of patients with adverse event) [4, 8]: 0
Anaemia (number of patients with adverse event) [4, 8]: 0
Anorexia (number of patients with adverse event) [4, 8]: 0
Diarrhoea (number of patients with adverse event) [4, 8]: 0
Febrile neutropenia (number of patients with adverse event) [4, 8]: 0
Hyperglycemia (number of patients with adverse event) [4, 8]: 0
Hypertriglycemia (number of patients with adverse event) [4, 8]: 0
Itching (number of patients with adverse event) [4, 8]: 0
Leukopenia (number of patients with adverse event) [4, 8]: 1
Neuropathy (number of patients with adverse event) [4, 8]: 0
Neutropenia (number of patients with adverse event) [4, 8]: 1
Pain (number of patients with adverse event) [4, 8]: 0
Pneumonitis (number of patients with adverse event) [4, 8]: 0
Stomatitis (number of patients with adverse event) [4, 8]: 0
Thrombocytopenia (number of patients with adverse event) [4, 8]: 0
Vomiting (number of patients with adverse event) [4, 8]: 0
ALT increased (number of patients with adverse event) [4, 9]: 5
AST increased (number of patients with adverse event) [4, 9]: 4
Anaemia (number of patients with adverse event) [4, 9]: 10
Anorexia (number of patients with adverse event) [4, 9]: 3
Diarrhoea (number of patients with adverse event) [4, 9]: 2
Febrile neutropenia (number of patients with adverse event) [4, 9]: 0
Hyperglycemia (number of patients with adverse event) [4, 9]: 9
Hypertriglycemia (number of patients with adverse event) [4, 9]: 2
Itching (number of patients with adverse event) [4, 9]: 2
Leukopenia (number of patients with adverse event) [4, 9]: 4
Neuropathy (number of patients with adverse event) [4, 9]: 3
Neutropenia (number of patients with adverse event) [4, 9]: 3
Pain (number of patients with adverse event) [4, 9]: 6
Pneumonitis (number of patients with adverse event) [4, 9]: 1
Stomatitis (number of patients with adverse event) [4, 9]: 5
Thrombocytopenia (number of patients with adverse event) [4, 9]: 3
Vomiting (number of patients with adverse event) [4, 9]: 2
ALT increased (number of patients with adverse event) [4, 10]: 0
AST increased (number of patients with adverse event) [4, 10]: 0
Anaemia (number of patients with adverse event) [4, 10]: 1
Anorexia (number of patients with adverse event) [4, 10]: 0
Diarrhoea (number of patients with adverse event) [4, 10]: 0
Febrile neutropenia (number of patients with adverse event) [4, 10]: 1
Hyperglycemia (number of patients with adverse event) [4, 10]: 0
Hypertriglycemia (number of patients with adverse event) [4, 10]: 0
Itching (number of patients with adverse event) [4, 10]: 0
Leukopenia (number of patients with adverse event) [4, 10]: 4
Neuropathy (number of patients with adverse event) [4, 10]: 1
Neutropenia (number of patients with adverse event) [4, 10]: 6
Pain (number of patients with adverse event) [4, 10]: 0
Pneumonitis (number of patients with adverse event) [4, 10]: 0
Stomatitis (number of patients with adverse event) [4, 10]: 0
Thrombocytopenia (number of patients with adverse event) [4, 10]: 1
Vomiting (number of patients with adverse event) [4, 10]: 0
ALT increased (number of patients with adverse event) [4, 11]: 0
AST increased (number of patients with adverse event) [4, 11]: 1
Anaemia (number of patients with adverse event) [4, 11]: 3
Anorexia (number of patients with adverse event) [4, 11]: 1
Diarrhoea (number of patients with adverse event) [4, 11]: 1
Febrile neutropenia (number of patients with adverse event) [4, 11]: 0
Hyperglycemia (number of patients with adverse event) [4, 11]: 2
Hypertriglycemia (number of patients with adverse event) [4, 11]: 2
Itching (number of patients with adverse event) [4, 11]: 2
Leukopenia (number of patients with adverse event) [4, 11]: 2
Neuropathy (number of patients with adverse event) [4, 11]: 2
Neutropenia (number of patients with adverse event) [4, 11]: 1
Pain (number of patients with adverse event) [4, 11]: 2
Pneumonitis (number of patients with adverse event) [4, 11]: 0
Stomatitis (number of patients with adverse event) [4, 11]: 1
Thrombocytopenia (number of patients with adverse event) [4, 11]: 2
Vomiting (number of patients with adverse event) [4, 11]: 0
ALT increased (number of patients with adverse event) [4, 12]: 0
AST increased (number of patients with adverse event) [4, 12]: 0
Anaemia (number of patients with adverse event) [4, 12]: 0
Anorexia (number of patients with adverse event) [4, 12]: 0
Diarrhoea (number of patients with adverse event) [4, 12]: 0
Febrile neutropenia (number of patients with adverse event) [4, 12]: 0
Hyperglycemia (number of patients with adverse event) [4, 12]: 1
Hypertriglycemia (number of patients with adverse event) [4, 12]: 0
Itching (number of patients with adverse event) [4, 12]: 0
Leukopenia (number of patients with adverse event) [4, 12]: 0
Neuropathy (number of patients with adverse event) [4, 12]: 0
Neutropenia (number of patients with adverse event) [4, 12]: 2
Pain (number of patients with adverse event) [4, 12]: 0
Pneumonitis (number of patients with adverse event) [4, 12]: 0
Stomatitis (number of patients with adverse event) [4, 12]: 0
Thrombocytopenia (number of patients with adverse event) [4, 12]: 2
Vomiting (number of patients with adverse event) [4, 12]: 0
Response rate (breast cancer): 12%
Interpatient coefficient of variation of pharmacokinetic parameters ([5]; all parameters except Cmin, everolimus 5 mg daily with paclitaxel): less than 40%
Interpatient coefficient of variation of Cmin ([5]; everolimus 5 mg daily with paclitaxel): 52%
AUC(0-t) ([5]; human, whole blood, po, 5 mg): 284 ng·h/mL
Cmax ([5]; human, whole blood, po, 5 mg): 24.4 ng/mL
Tmax ([5]; human, whole blood, po, 5 mg): 0.98 to 6.02 h
